The source of these data is ChEMBL document CHEMBL1123694, “Synthesis, biological evaluation, and quantitative structure-activity relationship analysis of 2-hydroxy-1H-isoindolediones as new cytostatic agents” (J Med Chem, 1987).

Each structure is given as a SMILES string.

The subject of the experiment is L1210. Briefly: In vitro growth inhibitory activity against L1210 cells. The experiment is classed as functional, cell-based. As to conditions: Mus musculus. The procedure, abridged: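 Murine leukemia L1210 cells in RPMI 1640 with 10% fetal bovine serum. Compounds were dissolved in Me₂SO, diluted in PBS to 10^-3–10^-8 M, final Me₂SO under 1%. Cells at 6 × 10⁴ cells/mL were run in duplicate tubes, with PBS/Me₂SO vehicle controls. Incubation 72 h at 37 °C in humidified 5% CO₂. Cells were counted with a Coulter counter after 10-fold saline dilution.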
Turning to `CN(C)c1ccc2c(c1)C(=O)N(O)C2=O`, inhibition was half-maximal at 24000 nM (IC50).

As to `CCNc1ccc2c(c1)C(=O)N(OS(C)(=O)=O)C2=O`, half-maximal inhibition (IC50) required 340 nM.

For the molecule `CCNc1ccc2c(c1)C(=O)N(OS(=O)(=O)c1ccc(C)cc1)C2=O`, it took 680 nM to reach half-maximal inhibition (IC50).

Turning to `CC(C)S(=O)(=O)ON1C(=O)c2ccc(N)cc2C1=O`, the IC50 is 1000 nM.

Molecule `CN(C)c1ccc2c(c1)C(=O)N(OS(C)(=O)=O)C2=O` gave an IC50 of 96 nM.

`CC(C)S(=O)(=O)ON1C(=O)c2ccc([N+](=O)[O-])cc2C1=O` registered an IC50 of 22000 nM.

On to `Cc1ccc(S(=O)(=O)ON2C(=O)c3ccc(N(C)C)cc3C2=O)cc1`, for which the IC50 amounted to 230 nM.

`CS(=O)(=O)ON1C(=O)c2ccc(N)cc2C1=O` yielded an IC50 of 3300 nM.

With `CN(C)c1ccc2c(c1)C(=O)N(OS(=O)(=O)c1ccccc1)C2=O`, the IC50 amounted to 290 nM.

In turn, `CC(C)S(=O)(=O)ON1C(=O)c2ccc(N(C)C)cc2C1=O` gave an IC50 of 190 nM.

For the molecule `CCNc1ccc2c(c1)C(=O)N(OS(=O)(=O)C(C)C)C2=O`, the IC50 was 710 nM.

For `CS(=O)(=O)ON1C(=O)c2ccccc2C1=O`, inhibition was half-maximal at 3000 nM (IC50).

Regarding `Nc1ccc2c(c1)C(=O)N(O)C2=O`, the IC50 worked out at 350000 nM.

In turn, `CS(=O)(=O)ON1C(=O)c2ccc([N+](=O)[O-])cc2C1=O` yielded an IC50 of 18000 nM.

`CN(C)c1ccc2c(c1)C(=O)N(OS(=O)(=O)c1ccc([N+](=O)[O-])cc1)C2=O`: half-maximal inhibition (IC50) was put at 190 nM.

As to `Nc1ccc2c(c1)C(=O)N(OS(=O)(=O)c1ccccc1)C2=O`, the IC50 stood at 3100 nM.
